Experimental data from paper PMC10610910 (Science Advances, 2023).
Entries after “also recorded” stand apart in the source; their conditions may differ. No end group written: not given here.

How the values were obtained:
[1] = target: HSF2BP bound to BRME1-M (complex formed beforehand) (human) (UniProt O75031); experiment: ITC
[2] = system: interstrand crosslink repair (pICL) in Xenopus egg extract; experiment: Cisplatin interstrand crosslink repair in Xenopus egg extract; format: biochemical; conditions: HSF2BP 0.45 μM, peptide 1.35 μM
[3] = system: HR intermediates (X-arc) of pICL in Xenopus egg extract; format: biochemical; conditions: HSF2BP 0.45 μM, peptide 1.35 μM
[4] = target: T1, HSF2BP (Homo sapiens, UniProt O75031); experiment: ITC, BRME1 peptides versus full-length HSF2BP; format: binding
T1 sequence (O75031 1-334): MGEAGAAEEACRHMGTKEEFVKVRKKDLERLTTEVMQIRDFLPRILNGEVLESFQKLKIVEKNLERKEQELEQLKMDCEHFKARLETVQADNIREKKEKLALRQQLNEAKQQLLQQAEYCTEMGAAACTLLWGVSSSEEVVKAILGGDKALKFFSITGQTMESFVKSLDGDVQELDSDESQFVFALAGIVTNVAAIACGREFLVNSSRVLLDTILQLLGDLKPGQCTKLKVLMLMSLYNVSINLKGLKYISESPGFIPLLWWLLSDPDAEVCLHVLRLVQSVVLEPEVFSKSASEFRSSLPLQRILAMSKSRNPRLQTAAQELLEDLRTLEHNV
Outline: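 Full-length HSF2BP was His-tagged and bacterially expressed (IPTG, 20°C overnight), TEV-cleaved and SEC-purified. Synthetic BRME1 peptides: N, residues 578–601; M, 602–641; C, 649–668. In 25 mM tris pH 7.5, 250 mM NaCl, 5 mM β-mercaptoethanol at 293 and 303 K, 8–13 μM HSF2BP in the cell was titrated with 80–130 μM peptide. Injections of 10 μl every 210 s; first 2-μl injection discarded. Run in duplicate, fitted for stoichiometry, constants and thermodynamics.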

[5] = target: T1, HSF2BP; experiment: Scanning force microscopy; format: physicochemical
Outline: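 HSF2BP was diluted 10,000-fold to 12 nM in 25 mM tris-HCl pH 7.5, 250 mM NaCl, 5 mM β-mercaptoethanol. It was deposited for 30 s on freshly cleaved mica, rinsed with water, dried under filtered air, and imaged in air by SFM. Particle volume distributions were obtained by kernel density analysis.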

[6] = target: T1, HSF2BP; experiment: Mass photometry; format: physicochemical; conditions: 25-100 nM
[7] = system: endogenous Xenopus BRCA2; experiment: BRCA2 degradation during interstrand crosslink repair in Xenopus egg extract; format: biochemical; conditions: HSF2BP 0.45 μM, peptide 1.35 μM; 5 to 120 min
[8] = system: complex formed by HSF2BP and BRCA2-HBD; experiment: Negative-staining EM of ring-shaped HSF2BP-BRCA2-HBD complex; format: binding, human; conditions: 2:1 mix of HSF2BP and BRCA2-HBD
[9] = target: T2, HSF2BP helix α1 (Homo sapiens, UniProt O75031); experiment: ITC, BRME1-M versus HSF2BP helix α1 peptide; format: binding
T2 sequence (O75031 19-50 limits assumed): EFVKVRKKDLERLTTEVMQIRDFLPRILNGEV

[10] = target: T3, HSF2BP + BRCA2-HBD (Homo sapiens, UniProt O75031+P51587); experiment: ITC, BRME1-M versus HSF2BP bound to BRCA2-HBD; format: binding; conditions: 293 K
T3 sequence (O75031 1-334): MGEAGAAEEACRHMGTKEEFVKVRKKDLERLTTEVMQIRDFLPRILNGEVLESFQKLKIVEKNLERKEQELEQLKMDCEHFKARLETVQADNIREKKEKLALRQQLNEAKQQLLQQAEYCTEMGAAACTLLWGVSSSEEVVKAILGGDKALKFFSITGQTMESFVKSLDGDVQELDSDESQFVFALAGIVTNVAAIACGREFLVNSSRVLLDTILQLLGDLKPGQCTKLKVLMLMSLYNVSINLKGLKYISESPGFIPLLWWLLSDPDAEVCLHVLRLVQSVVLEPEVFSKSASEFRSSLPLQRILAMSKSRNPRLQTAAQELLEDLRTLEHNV
T3 sequence (P51587 2291-2342 C2332T partner limits assumed): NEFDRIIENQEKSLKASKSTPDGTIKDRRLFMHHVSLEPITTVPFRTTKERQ

[11] = target: T4, HSF2BP + BRME1-M (Homo sapiens, UniProt O75031+Q0VDD7); experiment: ITC, BRCA2 fragments versus HSF2BP bound to BRME1-M; format: binding; conditions: 293 K
T4 sequence (O75031 1-334): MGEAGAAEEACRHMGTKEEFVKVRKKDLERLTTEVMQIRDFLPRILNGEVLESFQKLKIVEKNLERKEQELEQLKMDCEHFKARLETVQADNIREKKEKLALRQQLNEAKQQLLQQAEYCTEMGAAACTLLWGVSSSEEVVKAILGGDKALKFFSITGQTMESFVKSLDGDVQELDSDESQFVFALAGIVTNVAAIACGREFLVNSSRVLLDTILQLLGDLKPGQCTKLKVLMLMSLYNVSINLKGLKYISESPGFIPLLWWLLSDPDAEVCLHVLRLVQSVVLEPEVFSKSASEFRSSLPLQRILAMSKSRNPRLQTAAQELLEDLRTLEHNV
T4 sequence (Q0VDD7 602-641 partner limits assumed): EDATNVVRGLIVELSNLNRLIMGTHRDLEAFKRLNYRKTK

[12] = target: the molecule itself; experiment: SEC-MALS
[13] = system: HeLa cells; format: cell-based, human; conditions: HeLa stably producing the protein; MMC, cisplatin, talazoparib
Outline: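 HeLa cells in DMEM with 10% fetal calf serum were stably co-transfected (PiggyBac) with GFP-HSF2BP and/or Flag-BRME1 variants, then selected with puromycin (1.5 μg/ml) and G418 (800 μg/ml) for 8 days; mixed populations were used. Seeded 100–1000 cells/well in technical duplicates, drugs added next day: MMC 2 h, cisplatin or talazoparib overnight. Coomassie-stained colonies counted on day 10.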

[14] = target: the molecule itself; experiment: crystal structure
[15] = SFM on mica, in air, HSF2BP at 12 nM

Molecule: BRCA2 fragment 2213–2342 (from UniProt P51587 2213-2342) (domain or fragment)
- dH [1]: -10.9 kcal/mol

Molecule: BRME1-C: synthetic peptide, human BRME1 residues 649 to 668 (PYPSKGPGNIPRGDPPWREL)
- effect on interstrand crosslink repair, in words [2]: no such effect
- effect on HR repair intermediates, in words [3]: no such effect
- binding to HSF2BP, in words ([4]; 30°C): does not bind HSF2BP

Molecule: EDATNVVRGLVIELSNLNRLIMGTHRDLEAFKRLNYRKTK [BRME1-M]
- effect on HSF2BP-BRCA2-HBD oligomers, in words ([5]; SFM, HSF2BP:BRME1-M = 1:1): complete disappearance of the 24-nucleotide oligomer population
- effect on interstrand crosslink repair, in words [2]: reverted the inhibitory effect of HSF2BP on the interstrand crosslink repair reaction
- effect on / state of HSF2BP oligomers, in words [6]: the HSF2BP tetramer is dissociated into dimers; also recorded: disassembles the 24-nucleotide oligomer complexes, yielding to a mix between octamers, tetramers, and dimers; also recorded: caused disassembly of the ring-shaped complex and enrichment in double-octamers, octamers, and tetramers
- effect on HR repair intermediates, in words [3]: specifically suppressed the reduction in the formation of HR repair intermediates
- ΔG ([4]; 293 K): -10.6 kcal/mol
- ΔH ([4]; 293 K): -5.7 kcal/mol
- ─TΔS ([4]; 293 K): -4.90 kcal/mol
- ΔG ([4]; 303 K): -10.7 kcal/mol
- ΔH ([4]; 303 K): -8.2 kcal/mol
- ─TΔS ([4]; 303 K): -2.50 kcal/mol
- effect on HSF2BP-induced BRCA2 degradation, in words [7]: completely abolished
- effect on ring-shaped complexes, in words [8]: near-complete disappearance of the large ring-shape complexes
- ΔH ([9]; 293 K): -1.2 kcal/mol
- ─TΔS ([9]; 293 K): -9.00 kcal/mol
- ΔH ([9]; 303 K): -7.6 kcal/mol
- ─TΔS ([9]; 303 K): -2.90 kcal/mol
- ΔG ([10]; first of two lines): -10 kcal/mol
- ΔH ([10]; first of two lines): -4.4 kcal/mol
- ─TΔS ([10]; first of two lines): -5.60 kcal/mol
- ΔH ([10]; second of two lines): -5.8 kcal/mol
- ─TΔS ([10]; second of two lines): -4.40 kcal/mol

B1: BRCA2_2213–2342: BRCA2 fragment 2213–2342 (protein, UniProt P51587 2213-2342, looked up, fragment)
chain: STYSKDSENYFETEAVEIAKAFMEDDELTDSKLPSHATHSLFTCPENEEMVLSNSRIGKRRGEPLILVGEPSIKRNLLNEFDRIIENQEKSLKASKSTPDGTIKDRRLFMHHVSLEPITCVPFRTTKERQ
- ΔH [11]: -10.9 kcal/mol
- ─TΔS [11]: -1.70 kcal/mol
- Kd ([11]; pH 7.5, 10 μM complex in cell, 55 to 60 μM BRCA2 fragment in syringe): 7.8 nM

B2: HSF2BP H80A-R84A (natural protein, human, UniProt O75031 1-334, looked up)
chain: MGEAGAAEEACRHMGTKEEFVKVRKKDLERLTTEVMQIRDFLPRILNGEVLESFQKLKIVEKNLERKEQELEQLKMDCEAFKAALETVQADNIREKKEKLALRQQLNEAKQQLLQQAEYCTEMGAAACTLLWGVSSSEEVVKAILGGDKALKFFSITGQTMESFVKSLDGDVQELDSDESQFVFALAGIVTNVAAIACGREFLVNSSRVLLDTILQLLGDLKPGQCTKLKVLMLMSLYNVSINLKGLKYISESPGFIPLLWWLLSDPDAEVCLHVLRLVQSVVLEPEVFSKSASEFRSSLPLQRILAMSKSRNPRLQTAAQELLEDLRTLEHNV
- stoichiometry N [12]: 8
- effect on cell resistance to DNA damage, in words [13]: compromised cell survival as HSF2BP wild type

B3: C78A-C120S-C128A (protein, UniProt O75031 1-334, looked up, variant C78A C120S C128A)
Heat shock factor 2-binding …: MGEAGAAEEACRHMGTKEEFVKVRKKDLERLTTEVMQIRDFLPRILNGEVLESFQKLKIVEKNLERKEQELEQLKMDAEHFKARLETVQADNIREKKEKLALRQQLNEAKQQLLQQAEYSTEMGAAAATLLWGVSSSEEVVKAILGGDKALKFFSITGQTMESFVKSLDGDVQELDSDESQFVFALAGIVTNVAAIACGREFLVNSSRVLLDTILQLLGDLKPGQCTKLKVLMLMSLYNVSINLKGLKYISESPGFIPLLWWLLSDPDAEVCLHVLRLVQSVVLEPEVFSKSASEFRSSLPLQRILAMSKSRNPRLQTAAQELLEDLRTLEHNV
- effect on cell resistance to DNA damage, in words [13]: sensitized HeLa cells less than the wild-type protein

B4: BRME1: Flag-BRME1 stably produced in HeLa cells (protein, UniProt Q0VDD7 1-668, looked up)
Break repair meiotic …: MTKRKKLRTSGEGLCPPKPLKNPRLGDFYGDPQSSMLGCLHHPEEPEGKLGPVPSTQQHGEEPGKAVSSSPDEETGSPCRLLRQPEKEPAPLPPSQNSFGRFVPQFAKSRKTVTRKEEMKDEDRGSGAFSLETIAESSAQSPGCQLLVETLGVPLQEATELGDPTQADSARPEQSSQSPVQAVPGSGDSQPDDPPDRGTGLSASQRASQDHLSEQGADDSKPETDRVPGDGGQKEHLPSIDSEGEKPDRGAPQEGGAQRTAGAGLPGGPQEEGDGVPCTPASAPTSGPAPGLGPASWCLEPGSVAQGSPDPQQTPSRMGREGEGTHSSLGCSSLGMVVIADLSTDPTELEERALEVAGPDGQASAISPASPRRKAADGGHRRALPGCTSLTGETTGESGEAGQDGKPPGDVLVGPTASLALAPGSGESMMGAGDSGHASPDTGPCVNQKQEPGPAQEEAELGGQNLERDLEGFRVSPQASVVLEHREIADDPLQEPGAQQGIPDTTSELAGQRDHLPHSADQGTWADSLAVELDFLLDSQIQDALDASDFEAPPEQLFPSGNKPGPCWPGPSSHANGDPVAVAKAQPRTFVGIQASEASRMEDATNVVRGLIVELSNLNRLIMGTHRDLEAFKRLNYRKTKLGGKAPLPYPSKGPGNIPRGDPPWREL
modifications: Flag tag
- effect on cell resistance to DNA damage, in words [13]: cancels the disruptive effect of HSF2BP on cancer cell resistance to DNA damage; also recorded: no effect on the cell sensitivity to DNA damage; also recorded: completely abolished the sensitization induced by HSF2BP

B5: HSF2BP helix α1 peptide (residues 19 to 50) (peptide, UniProt O75031 19-50, looked up)
peptide: EFVKVRKKDLERLTTEVMQIRDFLPRILNGEV
- stoichiometry N [14]: 4

B6: armadillo domain: HSF2BP armadillo domain alone (E122-V334) (protein)
chain: EMGAAACTLLWGVSSSEEVVKAILGGDKALKFFSITGQTMESFVKSLDGDVQELDSDESQFVFALAGIVTNVAAIACGREFLVNSSRVLLDTILQLLGDLKPGQCTKLKVLMLMSLYNVSINLKGLKYISESPGFIPLLWWLLSDPDAEVCLHVLRLVQSVVLEPEVFSKSASEFRSSLPLQRILAMSKSRNPRLQTAAQELLEDLRTLEHNV
- particle volume, larger peak [5, 15]: ~90 nm^3
- particle volume, smaller peak [5, 15]: ~35 nm^3
